Most compounds without a hit are left out; they make up all but 1.1% or so of the library.
GSK3A inh: inhibitors of human GSK-3 alpha kinase; P49840; ADP-Glo luminescence, 60 min; inhibition, % at 10 µM; hit rate 0.1% among 320,000;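 active means more than half of replicates show inhibition above 20%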;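 further: GST-tagged GSK-3 alpha with peptide substrate and 25 µM ATP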
Target sequence (P49840 whole entry, looked up): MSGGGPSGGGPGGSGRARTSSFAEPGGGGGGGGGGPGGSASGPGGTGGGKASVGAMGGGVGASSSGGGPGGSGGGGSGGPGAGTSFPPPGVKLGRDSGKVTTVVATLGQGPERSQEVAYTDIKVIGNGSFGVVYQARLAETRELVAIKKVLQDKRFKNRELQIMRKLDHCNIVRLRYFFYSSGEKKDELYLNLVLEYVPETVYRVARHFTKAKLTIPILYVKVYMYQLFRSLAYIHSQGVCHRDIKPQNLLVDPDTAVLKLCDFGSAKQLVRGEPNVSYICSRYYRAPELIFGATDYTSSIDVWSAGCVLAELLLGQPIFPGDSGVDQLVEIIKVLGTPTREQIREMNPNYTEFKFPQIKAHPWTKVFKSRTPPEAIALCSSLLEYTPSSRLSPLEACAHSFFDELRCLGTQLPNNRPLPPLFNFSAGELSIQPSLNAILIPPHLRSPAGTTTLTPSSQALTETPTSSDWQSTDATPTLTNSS
CDK5 p35 inh: blocks human CDK5/p35 kinase activity | Q00535+Q15078 | hit rate 0.01% among 330,000 | inhibition, % at 10 µM | Recombinant CDK5/p35, ADP-Glo luminescence, 60 min;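 active means highest replicate inhibition of at least 50% and at least 75% of replicates reaching 50%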
SR-BI uptake up: activators of SR-BI mediated HDL lipid uptake. CHO ldlA[mSR-BI] cells, DiI-HDL uptake fluorescence, 3 h; 100 = double the neutral-control signal. activation, % at 12.5 µM. hit rate 0.096% among 320,000;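 active means mean replicate activation of at least 60% and every replicate at or above 60%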
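System: CHO ldlA[mSR-BI] cells / Medium: HEPES-buffered (25 mM, pH 7.4) F12 plus 0.5% BSA / Probe or stimulus: labelled HDL, 10 µg/mL / Doses: single compound concentration, delivered by pin transfer / Schedule: 3 h, 37 °C / Measured by: DiI fluorescence, bottom read / Measure: cell-associated DiI fluorescence as measure of HDL uptake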
GSK3beta inhib: inhibitors of human GSK3beta kinase | GST-GSK3beta kinase, ADP-Glo luminescence, 60 min; active compounds read low | hit rate 0.038% among 300,000 | P49841 | activity score (negative = inhibition), % at 10 µM;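 active means more than half of replicate wells score below -50%, meaning over 50% inhibition versus plate controls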
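Assay system: GST-tagged human GSK3beta kinase, cell-free; Input: 1.6 ng GSK3beta; Medium: Tris/MgCl2 kinase buffer; Timing: 60 min enzyme reaction, room temperature; Signal: ADP-Glo luminescence quantifying ADP generated by kinase; Evaluation: score relative to plate controls; Benchmarks: DMSO neutral wells and GW8510 at 20 µM as positive.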
SR-BI HDL uptake: blocks mouse SR-BI lipid uptake from DiI-HDL. Q61009. ldlA[mSR-BI] CHO cells, DiI-HDL uptake fluorescence, 3 h. inhibition, % at 12.5 µM. hit rate 0.96% among 320,000;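 active means mean replicate inhibition of at least 70% and a set share of replicates each scoring 70 or more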
Of the large screens only hits and unclear results are named; the others gave an inactive call.

COc1cc(/C=N/NC(N)=S)ccc1OCC(=O)Nc1ccc(C)c(C)c1	SR-BI HDL uptake 73
CCOC(=O)Nc1nc(-c2ccccc2)c(C(=O)c2ccc(Cl)cc2)s1	SR-BI HDL uptake 83
COc1ccc(NC(=O)c2cc3ccccc3cc2OC)cc1OC	SR-BI HDL uptake 70
Cc1ccc(C(=O)N2CCCCC2)cc1NC1=C(Cl)C(=O)N(Cc2ccccc2)C1=O	none (no result: GSK3A inh, GSK3beta inhib)
O=C1/C(=C/c2ccc(O)c(O)c2)Oc2cc(O)ccc21	none (no result: GSK3beta inhib)
CNC(=S)N/N=C/c1cn(CCOc2ccc(OC)cc2)c2ccccc12	SR-BI HDL uptake 78
CN(C[C@@H](CC1CCCCC1)N(C[C@H](Cc1ccccc1)N(CCc1ccccc1)N=O)N=O)N=O	none
CCCCNc1c(-c2ccc(SC3CCCCC3)c(OC)c2)nc2ccc(Cl)cn12	SR-BI HDL uptake 75
CCC(C)[C@@H](CN(N=O)[C@@H](Cc1ccccc1)CN(C)N=O)N(CCc1ccccc1)N=O (some centres not stated)	SR-BI uptake up 68
COc1ccccc1/C=C(\NC(=O)c1ccc(OC)c(OC)c1)C(=O)Nc1cccc([N+](=O)[O-])c1	SR-BI HDL uptake 74
Cc1nc2ccccc2c(=O)n1/N=C/c1ccc(O)c(O)c1O	none
Cc1nc2nc(CCNS(=O)(=O)c3ccc(Cl)cc3)cn2nc1C	none (no result: CDK5 p35 inh)
COc1ccc(NC(=O)c2sc3nc(N4CCCC4)c4c(c3c2N)CC(C)(C)OC4)cc1	SR-BI HDL uptake 73 (no result: CDK5 p35 inh)
Cc1nn(-c2ccccc2)c(C)c1/C=N/NC(=O)c1cc(-c2ccc(Cl)s2)[nH]n1	none
COC(=O)c1sccc1-c1ccc(/C=N/OC(=O)c2cccs2)o1	none
COc1ccc(C(=O)Nc2cccc(/C(C)=N/NC(=O)c3ccc([N+](=O)[O-])c(C)c3)c2)cc1OC	SR-BI HDL uptake 86
C=CC(C)(C)c1c(O)c(CC=C(C)C)c(O)c2c(=O)c3ccc(O)c(O)c3oc12	SR-BI HDL uptake 123
Cc1cc2[nH]c(=S)[nH]c2cc1C	SR-BI HDL uptake 73
Clc1ccc(-c2nsc(N3CCOCC3)n2)c(Cl)c1	none
O=C(/C=C/c1ccc2c(c1)OCO2)Nc1nc(-c2ccccc2)cs1	none
NC(=O)N/N=C/c1sc(=O)n(-c2ccccc2)c1Cl	none
Cc1cccc(Nc2nc(N)c([N+](=O)[O-])c(NCCO)n2)c1	GSK3A inh 64
COc1ccc(N2CCN(c3nc4c(c(=O)n(C)c(=O)n4C)n3CCCc3ccccc3)CC2)cc1	SR-BI uptake up 373
COc1cc(/C=N/n2c(-c3ccc4c(c3)NC(=O)CO4)csc2=Nc2cccc(C)c2)ccc1O	SR-BI HDL uptake 83
COc1ccc(-c2ccc(-c3nc4c(c(=O)[nH]c(=O)n4Cc4ccccc4)n3C)o2)c([N+](=O)[O-])c1	SR-BI HDL uptake 72
COCCCn1c(SCC(=O)NC2CCCC2)nnc1-c1cccs1	none (no result: SR-BI uptake up, SR-BI HDL uptake)
COc1ccc(C(=O)C2CCCN(C(=O)c3ccoc3C)C2)cc1F (configuration not stated)	none (no result: SR-BI uptake up, SR-BI HDL uptake)
COc1ccc(/C=C2/SC(=S)N(CCCC(=O)Nc3ccccc3C(=O)O)C2=O)cc1	none (no result: SR-BI uptake up, SR-BI HDL uptake)
Cc1[nH]c2ccccc2c1/C=N/Nc1ccc([N+](=O)[O-])cc1	SR-BI HDL uptake 128
O=C(c1ccc(Br)cc1)c1cc([N+](=O)[O-])ccc1N1CCCCC1	SR-BI HDL uptake 88
COc1ccc(CNC(=O)c2cc(-c3ccncc3)nc3c(C)cc(C)cc23)cc1OC	SR-BI HDL uptake 72
CC1=C(C(=O)OCc2ccc3c(c2)OCO3)C(c2ccccc2)NC(=O)N1 (configuration not stated)	GSK3A inh 63
COc1ccc(-c2[nH]n(-c3ccc([N+](=O)[O-])cc3)c(=O)c2C=NCC2CCCO2)cc1 (configuration not stated)	SR-BI HDL uptake 82
Cc1cccc(NC(=O)CCCn2c(=S)[nH]c3ccccc3c2=O)c1	none
CCc1ccc(S(=O)(=O)Nc2cc3c(cc2C)n(C)c(=O)n3C)cc1	none
S=c1[nH]c2cc3ccccc3cc2[nH]1	none (no result: SR-BI uptake up, SR-BI HDL uptake)
CCCCCCSc1ccc(-c2nc3ccc(Cl)cn3c2NCCCC)cc1OC	none (no result: GSK3A inh, GSK3beta inhib)
COCCCN1CC(=O)N2C(c3cccc(OC)c3)c3[nH]c4ccccc4c3C[C@H]2C1=O (some centres not stated)	none
COc1cccc(OCC(O)CNC(=O)c2oc3ccc(C)cc3c2C)c1 (configuration not stated)	none
CC(C)n1cnc2c(Nc3ccc(F)c(Cl)c3)nc(NCCO)nc21	CDK5 p35 inh 61
COc1ccccc1CC(=O)Nc1ccc2c(c1)CCC2	none
Cc1ccc(S(=O)(=O)NCCC(=O)NNC(=O)COc2ccccc2Cl)cc1C	none (no result: GSK3beta inhib)
NC(=S)N/N=C\c1ccc(-c2cccc(Cl)c2Cl)o1	SR-BI HDL uptake 79
COc1cc(-c2cc(-c3ccc(O)cc3)nc(N)c2C#N)ccc1O	SR-BI HDL uptake 84
O=C(CSC1=NNC(c2ccccn2)S1)Nc1ccc(C(F)(F)F)cc1 (configuration not stated)	SR-BI HDL uptake 95
Cc1nn(-c2ccccc2)c(C)c1/C=N/NC(=O)c1cc(-c2cccs2)[nH]n1	SR-BI HDL uptake 80
COc1ccc(-c2nn(-c3ccccc3)cc2/C=N/Nc2ccc(S(N)(=O)=O)cc2[N+](=O)[O-])cc1OC	SR-BI HDL uptake 79
Clc1ccc(-c2csc(N/N=C/c3ccc4c(c3)OCO4)n2)cc1	SR-BI HDL uptake 109
COc1cc(NC(=O)c2cc3c(C)nc4ccccc4c3o2)cc(OC)c1OC	SR-BI HDL uptake 73
ClCC(CNCc1ccccc1)c1ccccc1 (configuration not stated)	none (no result: GSK3A inh, GSK3beta inhib)
Cn1c(N2CCCC2)nc2c1c(=O)[nH]c(=O)n2C	none
Cc1ccccc1SCC(=O)NNC(=O)c1ccncc1	none (no result: GSK3beta inhib)
CCCCCN(C(=O)CCC(=O)OCc1cccc(F)c1)c1c(N)n(CCCC)c(=O)[nH]c1=O	none
Cc1cccc2c1nc(-c1ccccc1)n1nnnc21	none
COc1cccc(C(=O)NNC(=O)c2ccccc2)c1	none
NC(=S)N/N=C/c1ccc(-c2ccccc2)o1	none
COc1ccc(S(=O)(=O)NCCCN2CCCC2=O)cc1OC	none
Cc1cc(N2CCN(c3ccccc3)CC2)n2c(n1)nc1ccccc12	GSK3A inh 56
COc1ccc(NC(=O)c2cc(-c3ccc(C)o3)nc3ccccc23)cc1OC	SR-BI HDL uptake 83 (no result: GSK3beta inhib)
Cc1ccc(C)c(Nc2cc(C)nc3ncnn23)c1	SR-BI uptake up 192
Cc1cccc(/C=C2\Sc3ccc(C(=O)NCC4CCCO4)cc3N(C)C2=O)c1 (configuration not stated)	SR-BI HDL uptake 92
COCCCNC(=O)CN(c1cccc(Cl)c1)S(C)(=O)=O	SR-BI uptake up 527
CC/C(=N\NC(=O)c1ccc(CN(C)S(=O)(=O)c2ccc(C)cc2)cc1)c1ccc(OC(F)F)cc1	SR-BI HDL uptake 80

Compound activity as filed in PubChem BioAssay.
